pIC50, pKi: −log10 of the molar value. *1 amine or outer side, *2 acyl side, *3 side chain or, on linkers, in order; H or OH if unused. Where a SMILES comes first, the peptide text is derived from it. [ ]: non-standard residue; d: D form. The star is where a group is joined. ξ: configuration not given here. Sta(3ξ) = CC(C)C[C@H](N[*:1])C(O)CC(=O)[*:2]; X1 = CC(C)CC(N[*:1])C(O)CC(C(=O)[*:2])C(C)C; Sta = CC(C)C[C@H](N)[C@@H](O)CC(=O)O; NMeH = CN[C@@H](Cc1c[nH]cn1)C(=O)O; NHCH2(2-pyridyl) = c1ccc(CN*)nc1; Isobutyryl = CC(C)C(=O)*; Boc = CC(C)(C)OC(=O)*
Tests used:
Pepsin A [1] = biological target: T1, Pepsin A (Homo sapiens, UniProt P0DJD9); assay: Inhibition of human pepsin at pH 3.1
T1 sequence (P0DJD9 whole entry): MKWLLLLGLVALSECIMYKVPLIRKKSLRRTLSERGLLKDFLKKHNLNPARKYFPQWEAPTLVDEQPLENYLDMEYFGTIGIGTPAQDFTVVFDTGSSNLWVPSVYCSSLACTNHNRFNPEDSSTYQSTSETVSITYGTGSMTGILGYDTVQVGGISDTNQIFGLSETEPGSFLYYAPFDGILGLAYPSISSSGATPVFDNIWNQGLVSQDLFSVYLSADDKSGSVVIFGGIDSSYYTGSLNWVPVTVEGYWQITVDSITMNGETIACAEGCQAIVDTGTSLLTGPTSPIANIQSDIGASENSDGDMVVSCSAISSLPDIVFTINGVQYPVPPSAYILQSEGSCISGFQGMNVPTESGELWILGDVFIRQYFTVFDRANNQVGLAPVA

Cathepsin D [2] = biological target: T2, Cathepsin D (Bos taurus, UniProt P80209); assay: Inhibition of bovine cathepsin D at pH 3.2
T2 sequence (P80209 whole entry): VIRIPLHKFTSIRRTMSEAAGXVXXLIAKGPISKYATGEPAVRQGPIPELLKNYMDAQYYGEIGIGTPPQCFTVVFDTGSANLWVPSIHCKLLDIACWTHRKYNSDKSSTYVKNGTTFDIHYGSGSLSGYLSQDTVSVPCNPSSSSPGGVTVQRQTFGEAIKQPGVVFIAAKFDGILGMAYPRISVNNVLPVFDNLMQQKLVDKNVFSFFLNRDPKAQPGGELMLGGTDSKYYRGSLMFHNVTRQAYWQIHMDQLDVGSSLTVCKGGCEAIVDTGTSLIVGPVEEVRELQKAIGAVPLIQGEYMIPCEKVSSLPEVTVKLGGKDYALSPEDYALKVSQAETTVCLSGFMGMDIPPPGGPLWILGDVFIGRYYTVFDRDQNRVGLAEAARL

Pepsin A [3] = biological target: T1, Pepsin A; assay: Inhibition of human pepsin at pH 2.0
Cathepsin D [4] = biological target: T2, Cathepsin D; assay: Inhibition of bovine cathepsin D at pH 3.1
Renin [5] = biological target: T3, Renin (Homo sapiens, UniProt P00797); assay: Inhibition of human renin at pH 7.0
T3 sequence (P00797 whole entry): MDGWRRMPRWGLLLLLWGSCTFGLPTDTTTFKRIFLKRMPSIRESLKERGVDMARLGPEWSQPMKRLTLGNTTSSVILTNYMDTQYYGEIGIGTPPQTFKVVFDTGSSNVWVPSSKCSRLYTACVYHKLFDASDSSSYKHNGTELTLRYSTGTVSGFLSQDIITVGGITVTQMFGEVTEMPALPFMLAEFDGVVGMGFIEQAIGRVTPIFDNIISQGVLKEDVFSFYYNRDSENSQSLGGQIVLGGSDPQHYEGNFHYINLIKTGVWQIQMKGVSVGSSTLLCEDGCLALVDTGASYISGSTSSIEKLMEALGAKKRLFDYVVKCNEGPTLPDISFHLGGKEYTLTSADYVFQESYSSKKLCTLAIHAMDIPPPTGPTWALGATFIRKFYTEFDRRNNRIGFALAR

Renin [6] = biological target: T3, Renin; assay: Inhibition of human renin at pH 6.0
Pepsin A [7] = biological target: T4, Pepsin A (Sus scrofa, UniProt P00791); assay: Inhibition of porcine pepsin at pH 2.0
T4 sequence (P00791 whole entry): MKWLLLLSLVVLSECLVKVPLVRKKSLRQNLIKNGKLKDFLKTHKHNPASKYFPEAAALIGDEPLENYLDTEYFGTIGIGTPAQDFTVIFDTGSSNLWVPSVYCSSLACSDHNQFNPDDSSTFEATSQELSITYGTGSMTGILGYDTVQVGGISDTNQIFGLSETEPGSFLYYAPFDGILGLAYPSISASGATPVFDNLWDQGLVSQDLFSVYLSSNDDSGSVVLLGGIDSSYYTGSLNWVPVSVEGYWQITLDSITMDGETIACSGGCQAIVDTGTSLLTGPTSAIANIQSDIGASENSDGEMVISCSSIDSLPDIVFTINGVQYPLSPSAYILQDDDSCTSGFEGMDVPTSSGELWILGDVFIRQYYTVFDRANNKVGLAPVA

Renin [8] = biological target: T3, Renin; assay: Inhibition of human renin at pH 7.4
Pepsin A [9] = biological target: T4, Pepsin A; assay: Inhibition of porcine pepsin at pH 4.0
Summary of the method: (§1)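 Hydrolysis was followed as the absorbance drop at 290 nm over the first 5–10% of reaction. Percent activity was plotted against inhibitor concentration to give IC50, and Ki = (IC50 − 0.5Et)/(1 + S/Km).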

Pepsin A [10] = biological target: T4, Pepsin A; assay: Inhibition of porcine pepsin at pH 1.9
Cathepsin D [11] = biological target: T2, Cathepsin D; assay: Inhibition of bovine cathepsin D at pH 3.3(no inhibition)
Pepsin A [12] = biological target: T4, Pepsin A; assay: Inhibition of porcine pepsin at pH 4; summary of the method: as §1
Pepsin A [13] = biological target: T4, Pepsin A; assay: Inhibition of porcine pepsin at pH 4.0 (time-dependent inhibition, T1/2>30 s)

| SMILES | pIC50 (Pepsin A [7]) | pKi (Renin [8]) | pKi (Pepsin A [9]) | other results |
| --- | --- | --- | --- | --- |
| CC[C@H](C)[C@H](NC(=O)C(F)(F)C(=O)[C@H](CC(C)C)NC(=O)[C@H](Cc1c[nH]cn1)NC(=O)[C@H](Cc1ccccc1)NC(=O)OC(C)(C)C)C(=O)NCc1ccccn1 |  |  |  | pIC50 (Pepsin A [1]): 4.22; pIC50 (Cathepsin D [2]): 5.77; pIC50 (Pepsin A [3]): 4.38; pIC50 (Cathepsin D [4]): 4.40 |
| CC[C@H](C)[C@H](NC(=O)C(F)(F)C(=O)C(CC(C)C)NC(=O)[C@H](Cc1c[nH]cn1)NC(=O)[C@H](Cc1ccccc1)NC(=O)OC(C)(C)C)C(=O)NCc1ccccn1 (stereo not given in full) |  |  |  | pIC50 (Renin [5]): 8.00; pIC50 (Renin [6]): 8.85 |
| COC(=O)[C@H](Cc1ccccc1)NC(=O)[C@H](CC(C)C)NC(=O)CC(O)[C@H](CC(C)C)NC(=O)CCCNC(=O)[C@H](Cc1ccccc1)NC(=O)[C@@H]1CCCN1C(=O)CCCN (stereo not given in full) |  | 8.05 | > 9.00 |  |
| COC(=O)[C@H](Cc1ccccc1)NC(=O)[C@H](CC(C)C)NC(=O)CC(O)[C@H](CC(C)C)NC(=O)[C@H](CC(C)C)NC(=O)COC(=O)C(C)(C)C (stereo not given in full) |  | 5.77 | 7.92 |  |
| CC(C)CC(NC(=O)CCc1ccccc1)SCC(O)C(CC1CCCCC1)NC(=O)[C@H](Cc1cnc[nH]1)NC(=O)[C@H](Cc1ccccc1)NC(=O)OC(C)(C)C (stereo not given in full) |  |  |  | pIC50 (Renin [6]): 8.15; pIC50 (Cathepsin D [4]): < 4.00; pIC50 (Pepsin A [10]): < 4.00 |
| CC[C@H](C)[C@H](NC(=O)[C@@H](NC[C@H](CC(C)C)NC(=O)[C@H](Cc1c[nH]cn1)NC(=O)[C@H](Cc1ccccc1)NC(=O)[C@@H]1CCCN1C(=O)[C@H](Cc1c[nH]cn1)NC(=O)[C@@H]1CCCN1)C(C)C)C(=O)N[C@@H](Cc1c[nH]cn1)C(=O)N[C@@H](CCCCN)C(=O)O |  |  |  | pIC50 (Renin [5]): 8.00; pIC50 (Cathepsin D [11]): < 3.15 |
| CC[C@H](C)[C@H](NC(=O)C(CC(O)C(CC(C)C)NC(=O)[C@H](Cc1c[nH]cn1)N(C)C(=O)[C@H](Cc1ccccc1)NC(=O)[C@@H]1CCCN1C(=O)OC(C)(C)C)C(C)C)C(=O)NCc1ccccn1 (stereo not given in full) (Boc-PF[NMeH][X1]I-{NHCH2(2-pyridyl)}) | 5.17 |  |  | pIC50 (Renin [6]): 9.59; pIC50 (Cathepsin D [2]): 5.20 |
| COC(=O)[C@H](Cc1ccccc1)NC(=O)[C@H](C)NC(=O)C[C@H](O)[C@H](CC(C)C)NC(=O)[C@H](Cc1c[nH]cn1)NC(=O)CNC(=O)[C@@H](N)Cc1ccccc1 (H-FGH[Sta]AF-OMe) |  |  |  | pKi (Pepsin A [12]): 6.82 |
| COC(=O)[C@H](Cc1ccccc1)NC(=O)[C@H](C)NC(=O)C[C@H](O)[C@H](CC(C)C)NC(=O)[C@@H](NC(=O)CNC(=O)[C@@H](N)Cc1ccccc1)C(C)C (H-FGV[Sta]AF-OMe) |  |  |  | pKi (Pepsin A [13]): > 9.00 |
| CC(C)C[C@H](NC(=O)CC(O)[C@H](CC(C)C)NC(=O)[C@H](Cc1c[nH]cn1)NC(=O)[C@H](Cc1ccccc1)NC(=O)[C@@H]1CCCN1C(=O)[C@@H](N)Cc1c[nH]cn1)C(=O)N[C@@H](Cc1ccccc1)C(N)=O (stereo not given in full) (H-HPFH[Sta(3ξ)]LF-NH2) |  | 8.10 | 7.47 |  |
| CC(C)C[C@H](NC(=O)CC(O)[C@H](CC(C)C)NC(=O)[C@H](C)NC(=O)[C@H](Cc1ccccc1)NC(=O)[C@@H]1CCCN1C(=O)[C@H](Cc1c[nH]cn1)NC(=O)C(C)C)C(=O)N[C@@H](Cc1ccccc1)C(N)=O (stereo not given in full) (Isobutyryl-HPFA[Sta(3ξ)]LF-NH2) |  | 7.00 | 8.40 |  |
| CC(C)C[C@H](NC(=O)CC(O)[C@H](CC(C)C)NC(=O)[C@H](Cc1c[nH]cn1)NC(=O)[C@H](Cc1ccccc1)NC(=O)[C@@H]1CCCN1C(=O)[C@H](Cc1c[nH]cn1)NC(=O)C(C)C)C(=O)N[C@@H](Cc1ccccc1)C(N)=O (stereo not given in full) (Isobutyryl-HPFH[Sta(3ξ)]LF-NH2) |  | 7.80 | 7.64 |  |

Continued, in another order:

| pIC50 (Pepsin A [7]) | pKi (Renin [8]) | pKi (Pepsin A [9]) | SMILES | other results |
| --- | --- | --- | --- | --- |
| 7.22 |  |  | COC(=O)CC(O)[C@H](CC(C)C)NC(=O)[C@H](C)NC(=O)CC(O)[C@H](CC(C)C)NC(=O)[C@@H](NC(=O)[C@H](Cc1ccccc1)NC(=O)OCc1ccccc1)C(C)C (stereo not given in full) |  |
| 7.85 |  |  | COC(=O)CC(O)[C@H](CC(C)C)NC(=O)[C@H](C)NC(=O)CC(O)[C@H](CC(C)C)NC(=O)[C@H](Cc1ccccc1)NC(=O)[C@H](Cc1ccccc1)NC(=O)OC(C)(C)C (stereo not given in full) | pIC50 (Renin [6]): 8.46 |
| 6.07 |  |  | COC(=O)CC(O)[C@H](CC(C)C)NC(=O)[C@H](C)NC(=O)CC(O)[C@H](CC(C)C)NC(=O)[C@H](Cc1c[nH]cn1)NC(=O)[C@H](Cc1c[nH]c2ccccc12)NC(=O)OC(C)(C)C (stereo not given in full) | pIC50 (Renin [6]): 8.26 |
|  | 5.96 | 7.17 | COC(=O)[C@H](Cc1ccccc1)NC(=O)[C@H](CC(C)C)NC(=O)CC(O)[C@H](CC(C)C)NC(=O)[C@H](Cc1c[nH]cn1)NC(=O)COC(=O)C(C)(C)C (stereo not given in full) |  |
| 5.89 |  |  | COC(=O)CC(O)[C@H](CC(C)C)NC(=O)[C@H](C)NC(=O)CC(O)[C@H](CC(C)C)NC(=O)[C@H](Cc1cnc[nH]1)NC(=O)[C@H](Cc1ccccc1)NC(=O)OC(C)(C)C (stereo in doubt; 15) |  |
| 5.89 |  |  | COC(=O)CC(O)[C@H](CC(C)C)NC(=O)[C@H](C)NC(=O)CC(O)[C@H](CC(C)C)NC(=O)[C@H](Cc1cnc[nH]1)NC(=O)[C@H](Cc1ccccc1)NC(=O)OC(C)(C)C (stereo in doubt; 17) |  |

— ChEMBL document CHEMBL1124219, “Inhibition of porcine pepsin by two substrate analogues containing statine. The effect of histidine at the P2 subsite on the inhibition of aspartic proteinases” (J Med Chem, 1988)
